According to paper PMC9322450 (Angewandte Chemie (International ed. in English), 2022):

Experiments:
S. aureus = test: murine open-wound model of S. aureus infection; assay type: in vivo, mouse; conditions: even at relatively high concentrations (e.g. 10 μM)
[1] = assay type: in vitro ADME, mouse
How it was run: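 Mouse epidermis punches (C57BL/6-type, ≈6 mm diameter, 1 mm thick) incubated with test compound at 4.85 μM in PBS for 24 h. Supernatant sampled over time, diluted 100-fold, added to a group-I S. aureus agr YFP reporter strain making native AIP. Fluorescence normalized to vehicle (100%) and media (0%) controls, n=3 independent experiments; remaining active compound estimated from an earlier dose-response curve.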

Substance: AIP-III D4A
- benefit on wound healing (S. aureus): only a limited benefit on wound healing
- loss of active compound ([1]; after 24 h with mouse tissue in PBS, start 4.85 μM): ~ 95%
- loss of inhibitory activity in the absence of mouse tissue ([1]; control without tissue, 24 hr): no loss of inhibitory activity
- loss of activity with heat-treated tissue ([1]; tissue sample heat treated at 80 °C for 15 min before addition of compound): loss of activity could be prevented
